According to PubChem BioAssay AID602169 (The Scripps Research Institute Molecular Screening Center, 2012):
The source made the active and inactive calls.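 The calls were made as follows: active = luciferase reporter signal inhibited by 20% or more; inactive = inhibition below 20%.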

System: BG1Luc4E2 ER-luciferase reporter inhibition, 24 h
Test: suppression of estradiol-induced ERE reporter expression – BG1Luc4E2 ovarian carcinoma cells, luminescence, counter-screen for AHR activator project, late-stage follow-up (AID 602169)
Conditions: at 10 µM; hits give high values
Procedure, shortened: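 Times: 5-day estrogen depletion, then 24 h compound exposure at 37 °C. Assay system: BG1Luc4E2 ovarian carcinoma ERE-luciferase reporter cells. Replicates: triplicates. Compound dosing: single dose of 10 µM per compound. Detection: luciferase luminescence after lysis. Buffer or medium: phenol red-free DMEM, charcoal-stripped serum.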

With `Cn1c(C(=O)N2CCC(C(N)=O)CC2)cc2cc(Cl)ccc21` the inhibition was 4% (inactive).

With `CCCC(=O)Nc1nn(C)c2nc3cc(C)ccc3cc12` the inhibition was 0% (inactive).

`Cc1ccc(-c2cc(-c3cccs3)[nH]n2)c(O)c1` was tested, and the inhibition was 20%.

Molecule `O=C(Nc1ccon1)c1cnc2sccn2c1=O` has an inhibition of 34%.

With `COc1ccccc1NC(=O)c1ccc(C(=O)Nc2ccccc2OC)nc1` the inhibition was 0% (inactive).

`CCOC(=O)Cc1cc(-c2ccc(O)cc2)nc2ccc3ccccc3c12` showed an inhibition of 28%.

`COc1ccc(NC(=O)c2cccc3c(Br)cccc23)cc1` was tested, and the inhibition was 31%.

With `COc1ccc(C(=O)Nc2cc(OC)c(NC(=O)c3ccco3)cc2OC)cc1` the inhibition was 0% (inactive).

`COc1ccccc1NC(=O)Nc1cccnc1` was tested, and the inhibition was 3% (inactive).

In the case of `COc1cc2ccccc2cc1C(=O)Nc1ccc(C)cc1`, the inhibition is reported as 40%.

In the case of `Cc1cc(Nc2ccc(Br)cc2)n2nc(C)nc2n1`, the inhibition is reported as 0% (inactive).

In the case of `Cc1nc(N)nc(Nc2ccc(Cl)cc2)c1Br`, the inhibition is reported as 7% (inactive).

With `CCOc1ccc(NC(=O)c2cc3ccccc3cc2OC)cc1` the inhibition was 5.3% (inactive).

For `COc1ccccc1NC(=O)c1ccc2c(c1)nnn2C`, the inhibition was 0% (inactive).

For `Cc1csc(SCC(=O)Nc2ccc(Cl)cn2)n1`, the inhibition was 0% (inactive).

For `Cc1nnc(N2C(=O)c3cccc4c([N+](=O)[O-])ccc(c34)C2=O)s1`, the inhibition was 0% (inactive).

`CCOc1ccc(-c2cc(C)n3nc(C(N)=O)cc3n2)cc1` was tested, and the inhibition was 0% (inactive).

`COC(=O)c1ccccc1NC(=O)Cn1ccnc1` was tested, and the inhibition was 3% (inactive).

With `O=C(Nc1cccc(Cl)c1)c1cccnn1` the inhibition was 2% (inactive).

`CN1CCN(CCCNC(=O)c2cc3c(-c4ccc(Cl)cc4)nn(C)c3s2)CC1` was tested, and the inhibition was 0% (inactive).

With `O=C(CN1CCOCC1)Nc1nc2ccc([N+](=O)[O-])cc2s1` the inhibition was 11% (inactive).

For `CN(C)c1nc(N)nc(-c2nc3ccccc3s2)n1`, the inhibition was 44%.

`COc1cc2c(cc1NC(=O)Nc1ccc(C)cc1)oc1ccccc12` was tested, and the inhibition was 5% (inactive).

With `CCC(=O)Nc1cc(OC)c(NC(=O)c2ccccc2)cc1OC` the inhibition was 1% (inactive).

With `Cn1c(N)c(C(=O)Nc2ccccc2F)sc1=S` the inhibition was 5% (inactive).

In the case of `CC(=O)c1ccc(NC(=O)c2cc(Cl)nc3ccccc23)cc1`, the inhibition is reported as 2% (inactive).

With `COc1ccc(Cl)cc1C(=O)Nc1ccc(N(C)C(C)=O)cc1` the inhibition was 2% (inactive).

`Cc1ccccc1-c1nc(-c2cccnc2)no1` showed an inhibition of 22%.

In the case of `O=C1c2ccccc2-c2nc3ccccc3nc21`, the inhibition is reported as 34%.

Molecule `Cc1ccc(Nc2ncccc2C(N)=O)cc1` has an inhibition of 24%.

For `Cc1c(-c2ccn[nH]2)cc(NC(=O)c2ccc(Cl)cc2)c(=O)n1N`, the inhibition was 1% (inactive).

`CCOc1ccccc1NC(=O)c1ccc2nccnc2c1` was tested, and the inhibition was 8% (inactive).

For `COc1ccccc1C(=O)Nc1ccc(N2CCCCC2)cc1`, the inhibition was 47%.
